In ChEMBL document CHEMBL3272325, “Structure-activity relationships of dimeric Catharanthus alkaloids. 1. Deacetylvinblastine amide (vindesine) sulfate” (J Med Chem, 1978):
Active and inactive are the calls of the source. No cut-off for these calls is given here.

Assays:
[1] = Antitumor activity against mouse Gardner lymphosarcoma cell allografted in mouse at 0.2 to 0.3 mg/kg/day, ip; assay type: functional; conditions: route intraperitoneal
Procedure, shortened: (§1)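 Ridgeway osteogenic sarcoma and Gardner lymphosarcoma in mice, with sulfate salts given ip daily on days 1-9. Tumor growth inhibition versus controls scored in bands: +++ = 75-100%, ++ = 50-75%, ± = under 25%.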

[2] = Antitumor activity against mouse Ridgeway osteogenic sarcoma cells allografted in mouse at 0.2 to 0.3 mg/kg/day, ip; assay type: functional; conditions: route intraperitoneal; procedure, shortened: as §1
[3] = Antitumor activity against mouse Gardner lymphosarcoma cell allografted in mouse at 1.0 to 2.0 mg/kg/day, ip; assay type: functional; conditions: route intraperitoneal
Procedure, shortened: (§2)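 Sulfate salts given ip on days 1-9 against ROS and GLS in mice; tumor growth scored as percent inhibition versus controls (+++ = 75-100%, ++ = 50-75%, ± = under 25%).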

[4] = Antitumor activity against mouse Ridgeway osteogenic sarcoma cells allografted in mouse at 1 to 2 mg/kg/day, ip; assay type: functional; conditions: route intraperitoneal; procedure, shortened: as §2
Mus musculus = test: Antitumor activity against Gardner lymphosarcoma cell in po dosed mouse; assay type: functional, organism-based
P388 [5] = test: Antitumor activity against mouse P388 cells allografted in mouse assessed as survival at 1.8 mg/kg/day after 1 day; assay type: functional, organism-based
Procedure, shortened: (§3)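 P388 ascites implanted ip in mice; sulfate salts dosed either daily or as a single dose on day 1, 10 animals per group. Survivors per total were recorded, median life span was calculated using all deaths and survivors, and percent increase of life span was reported.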

P388 [6] = test: Antitumor activity against mouse P388 cells allografted in mouse assessed as survival at 0.10 mg/kg/day administered from day 1 to day 9; assay type: functional, organism-based; procedure, shortened: as §3
Leukemia cell [7] = test: Antitumor activity against human leukemia cells allografted in human assessed as remission of nonlymphocytic leukemia at 3 to 4 mg/m'2, iv once weekly dosed through push technique; assay type: functional, organism-based
P388 [8] = test: Antitumor activity against mouse P388 cells allografted in mouse assessed as survival at 4 mg/kg/day after 1 day; assay type: functional, organism-based; procedure, shortened: as §3
P388 [9] = test: Antitumor activity against mouse P388 cells allografted in mouse assessed as survival at 2.7 mg/kg/day after 1 day; assay type: functional, organism-based; procedure, shortened: as §3
sarcoma = test: Antitumor activity against mouse Ridgeway osteogenic sarcoma cell allografted in po dosed mouse; assay type: functional, organism-based
Leukemia cell [10] = test: Antitumor activity against human leukemia cells allografted in human assessed as remission of acute lymphocytic leukemia at 3 to 4 mg/m'2, iv once weekly dosed through push technique; assay type: functional, organism-based

CC[C@]1(O)C[C@H]2CN(CCc3c([nH]c4ccccc34)[C@@](C(=O)OC)(c3cc4c(cc3OC)N(C)[C@H]3[C@@](O)(C(=O)NN)[C@H](O)[C@]5(CC)C=CCN6CC[C@]43[C@@H]65)C2)C1
TGI [1]: 75%
TGI [2]: 75%

CC[C@]1(O)C[C@@H]2C[C@H](c3cc4c(cc3OC)N(C)[C@H]3[C@@](O)(C(N)=O)[C@H](O)[C@]5(CC)C=CCN6CC[C@]43[C@@H]65)c3[nH]c4ccccc4c3CCN(C2)C1.O=S(=O)(O)O
TGI [3]: <25%
TGI [4]: <25%

CC[C@]1(O)C[C@@H]2C[C@H](c3cc4c(cc3OC)N(C)[C@H]3[C@@](O)(C(=O)NN)[C@H](O)[C@]5(CC)C=CCN6CC[C@]43[C@@H]65)c3[nH]c4ccccc4c3CCN(C2)C1
TGI [3]: <25%
TGI [4]: <25%

CC[C@]1(O)C[C@@H]2CN(CCc3c([nH]c4ccccc34)[C@@](C(=O)OC)(c3cc4c(cc3OC)N(C)[C@H]3[C@@](O)(C(N)=O)[C@H](O)[C@]5(CC)C=CCN6CC[C@]43[C@@H]65)C2)C1
Activity (Mus musculus): inactive
Activity (P388 [5]): inactive
Activity (P388 [6]): inactive
Activity (Leukemia cell [7]): Active
Activity (P388 [8]): inactive
Activity (P388 [9]): inactive
Activity (sarcoma): inactive
Activity (Leukemia cell [10]): Active
